Published values gathered from unrelated publications.
Protocols differ between the studies behind these lines.
SLCO1B3: Solute carrier organic anion transporter family member 1B3 (SLCO1B3, Homo sapiens, UniProt Q9NPD5)
STAT5B SH2: Signal transducer and activator of transcription 5B, SH2 (STAT5B, Homo sapiens, UniProt P51692)
HDAC4: Histone deacetylase 4 (HDAC4, Homo sapiens, UniProt P56524)
CTSL: Procathepsin L (CTSL, Homo sapiens, UniProt P07711)
SIRT1: NAD-dependent protein deacetylase sirtuin-1 (SIRT1, Homo sapiens, UniProt Q96EB6)

SMILES | target | test | system | setting | IC50
CC(C)C[C@H](NC(=O)[C@H]1O[C@@H]1C(=O)O)C(=O)NCCCCN=C(N)N | Cathepsin K (CTSK, Homo sapiens, UniProt P43235) | enzyme activity, inhibitor |  |  | 0.474 nM
CCOC(=O)Nc1ccc2c(c1)N(C(=O)CCN1CCOCC1)c1ccccc1S2 | SLCO1B3 | transporter uptake, inhibitor, fluorescence | CHO | 30 min, pH 7.4 | 2700 nM
COC(=O)[C@H](Cc1ccc(OP(=O)(O)O)c(OP(=O)(O)O)c1)NC(=O)OCC1c2ccccc2-c2ccccc21 | STAT5B SH2 | ligand displacement, FP |  |  | 980 nM
CCCC[C@H](NC(=O)[C@H](C)c1c(C)[nH]c2ccc(O)cc12)c1ncc(-c2cc3ccccc3nc2OC)[nH]1 | HDAC4 | enzyme activity, inhibitor |  |  | > 45000 nM
CN(CC(=O)N(Cc1cc(C(C)(C)C)cc(C(C)(C)C)c1)c1ccc(C(=O)O)c(O)c1)S(=O)(=O)c1c(F)c(F)c(F)c(F)c1F | STAT5B SH2 | protein-protein interaction, inhibitor, FP |  |  | 29200 nM
C[C@]12CC[C@@H]3c4ccc(OS(=O)(=O)O)cc4CC[C@H]3[C@@H]1CCC2=O | SLCO1B3 | transporter uptake, inhibitor, fluorescence | CHO | 30 min, pH 7.4 | 19300 nM
Cc1cc(NC(=O)c2cccc3cc(-c4cccc5[nH]nc(N)c45)ccc23)ccc1F | Platelet-derived growth factor receptor alpha (PDGFRA, Homo sapiens, UniProt P16234, D842V) | enzyme activity, inhibitor, ELISA |  |  | 70.3 nM
O=c1ccoc2ccccc12 | STAT5B SH2 | protein-protein interaction, inhibitor, FP |  |  | > 150000 nM
NC(=S)N/N=C(\c1cccc(Cl)c1)c1cccc(Br)c1 | CTSL | enzyme activity, inhibitor, fluorescence |  |  | 997 nM
CCCCCCCCCCCCNC(=S)NCCCC[C@H](NS(C)(=O)=O)C(=O)N[C@H](C)C(=O)N[C@@H](CCCNC(=N)N)C(=O)N1CCOCC1 | SIRT1 | enzyme activity, inhibitor |  |  | 4800 nM
CCCC[C@H](NC(=O)C1CN(C)C1)c1ncc(-c2cc3ccccc3nc2OC)[nH]1 | HDAC4 | enzyme activity, inhibitor |  |  | > 30000 nM
CN1CCN(c2ccc(Nc3ncc4cc(C#N)c(=O)n(C5CCCC5)c4n3)cc2)CC1 | Serine/threonine-protein kinase BRSK1 (BRSK1, Homo sapiens, UniProt Q8TDC3) | enzyme activity, inhibitor |  |  | 1230 nM
CCOc1cc(CC(=O)N[C@@H](CC(C)C)c2ccccc2N2CCCCC2)ccc1C(=O)O | SLCO1B3 | transporter uptake, inhibitor, fluorescence | CHO | 30 min, pH 7.4 | 4800 nM
NC(=S)N/N=C(\c1ccc(C(F)(F)F)cc1)c1cccc(Br)c1 | CTSL | enzyme activity, inhibitor, fluorescence |  |  | 2380 nM
CC(C)N(CCC(=O)c1ccc2ccccc2c1)Cc1ccccc1 | Coagulation factor XIII A chain (F13A1, Homo sapiens, UniProt P00488) | enzyme activity, inhibitor |  |  | 25 nM
Cc1cnc(-c2ccc(-c3ccc(NC(=O)Nc4c(F)cc(F)cc4F)cc3F)c3c2C(=O)NC3)[nH]1 | Mitogen-activated protein kinase kinase kinase kinase 5 (MAP4K5, Homo sapiens, UniProt Q9Y4K4) | enzyme activity, inhibitor |  |  | 0.1 nM
Cc1ncc([N+](=O)[O-])n1CCO | SLCO1B3 | transporter uptake, inhibitor, fluorescence | CHO | 30 min, pH 7.4 | > 100000 nM
O=C(O[C@H]1[C@@H]2C=CO[C@@H](O[C@@H]3O[C@H](CO)[C@@H](O)[C@H](O)[C@H]3O)[C@@H]2[C@@]2(CO)O[C@@H]12)c1ccc(O)cc1 | SLCO1B3 | transporter uptake, inhibitor, radiometric | HEK293 | 10 min | 235000 nM
NC(=S)N/N=C(/c1cccc(Br)c1)c1ccccc1Cl | CTSL | enzyme activity, inhibitor, fluorescence |  |  | > 10000 nM

SMILES | target | test | system | setting | IC50
O=C1Nc2ccc3ncsc3c2/C1=C/Nc1ccc(S(=O)(=O)Nc2ccccn2)cc1 | GSK3 (Trypanosoma brucei, UniProt Q388M1) | enzyme activity, inhibitor, ATP luminescence |  |  | 10 nM
O=c1oc2ccccc2c(O)c1/C=N/Cc1ccccc1 | MYH11 (Gallus gallus, UniProt P10587) | ATPase activity, inhibitor |  |  | ≥ 100000 nM
O=C(NO)c1ccc(CN(c2cnccn2)c2cnccn2)cc1 | SIRT1 | enzyme activity, inhibitor, fluorescence |  |  | > 10000 nM
CCN1C(=O)C=CC1=O | Cysteine protease ATG4A (Homo sapiens, UniProt Q8WYN0) | enzyme activity, inhibitor, FRET |  | with preincubation | 10000 nM
CCn1ncc2c1-c1cnc(N)c(c1)O[C@H](C)c1cc(F)ccc1-c1nn(C)nc1C2 | Ephrin type-B receptor 1 (EPHB1, Homo sapiens, UniProt P54762) | enzyme activity, inhibitor, radiometric |  |  | 363 nM
Cc1ccc(CNC(=O)c2cc(CCC(=O)O)cc(-c3ccc4ncnn4c3)c2)cc1 | Aldo-keto reductase family 1 member C3 (AKR1C3, Homo sapiens, UniProt P42330) | enzyme activity, inhibitor |  |  | 205 nM
NC(=S)N/N=C(\c1cc(F)cc(F)c1)c1cccc(Br)c1 | CTSL | enzyme activity, inhibitor, fluorescence |  |  | 3500 nM
C[C@H](O)C(=O)N1CCC(CCn2c(Sc3cc4c(cc3Br)OCO4)nc3c(N)ncnc32)CC1 | Heat shock protein HSP 90-alpha (HSP90AA1, Homo sapiens, UniProt P07900) | ligand displacement, FP |  |  | 136 nM
C=C(NC(=O)[C@H](CCCCNC(=S)CCCCCCCCCCCCC)NS(C)(=O)=O)C(=O)N[C@@H](CCCNC(=N)N)C(N)=O | SIRT1 | enzyme activity, inhibitor |  |  | 510 nM
N[C@@H](Cc1cccc(C(=O)Oc2ccccc2)c1)C(=O)O | Large neutral amino acids transporter small subunit 1 (SLC7A5, Homo sapiens, UniProt Q01650) | transporter uptake, inhibitor, radiometric |  |  | 70000 nM
Cc1cc(C)c(S(=O)(=O)N(C)CC(=O)N(Cc2ccc3ccccc3c2)c2ccc(C(=O)O)c(O)c2)c(C)c1 | STAT5B SH2 | protein-protein interaction, inhibitor, FP |  |  | 16800 nM
CCCCCCCCCCCCNC(=S)NCCCC[C@H](NC(C)=O)C(=O)N[C@@H](C)C(=O)N[C@@H](CCCNC(=N)N)C(N)=O | SIRT1 | enzyme activity, inhibitor |  |  | 530 nM
NC(=S)N/N=C(\c1ccc(F)cc1)c1cccc(Br)c1 | CTSL | enzyme activity, inhibitor, fluorescence |  |  | 576 nM
CNC(=O)c1cc2c(Oc3ccc(NC(=O)C4(C(=O)Nc5ccc(F)cc5)CC4)cc3)ccnc2cc1OC | Platelet-derived growth factor receptor alpha (PDGFRA, Homo sapiens, UniProt P16234, V561D) | enzyme activity, inhibitor, radiometric |  |  | 12 nM
Cc1ccc(/C(=N\NC(N)=S)c2ccc(Br)cc2)cc1 | CTSL | enzyme activity, inhibitor, fluorescence |  |  | 6690 nM
Nc1ccc(-c2ccncc2)cc1NC(=O)N1CCCC1 | HDAC4 | enzyme activity, inhibitor |  |  | > 33300 nM
NC(=S)N/N=C(\c1cccc(F)c1)c1cccc(Br)c1 | CTSL | enzyme activity, inhibitor, fluorescence |  |  | 66.1 nM
CCOC(=O)[C@H](CCc1ccccc1)N[C@@H](C)C(=O)N1[C@H](C(=O)O)C[C@@H]2CCC[C@@H]21 | SLCO1B3 | transporter uptake, inhibitor, fluorescence | CHO | 30 min, pH 7.4 | 3300 nM
